Source: ChEMBL document CHEMBL4616671, “Identification of N-Phenyl-7H-pyrrolo[2,3-d]pyrimidin-4-amine Derivatives as Novel, Potent, and Selective NF-κB Inducing Kinase (NIK) Inhibitors for the Treatment of Psoriasis” (J Med Chem, 2020)
The source made the active and inactive calls. No cut-off for these calls is given here.

Key:
[1] = Volume of distribution in Sprague-Dawley rat at 1 mg/kg, iv administered as single bolus dose by LC-MS/MS analysis; assay type: ADME, organism-based; settings: in vivo
Outline: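 SD rats, 3 per group. Single IV bolus at 1 mg/kg in DMSO:PEG200:saline 20:20:60 (0.2 mg/mL), or oral gavage at 10 mg/kg as suspension in 0.5% CMC-Na/0.2% Tween 80 (1 mg/mL). Plasma protein-precipitated with acetonitrile containing internal standards, then quantified by LC-MS/MS. Parameters derived by noncompartmental analysis. Mean ± SD.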

[2] = organism: Homo sapiens; test: Selectivity ratio of IC50 for human JAK3 to IC50 for human NIK
[3] = Intrinsic hepatic clearance in dog; assay type: ADME, Canis lupus familiaris; settings: in vivo
Outline: (§1)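 Scaled from microsomal intrinsic clearance: CLint,in vitro × microsomal protein per g liver × liver weight per kg body weight.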

[4] = organism: Homo sapiens; test: Selectivity ratio of IC50 for human ACK1 to IC50 for human NIK
[5] = target: Mitogen-activated protein kinase kinase kinase 14 (Mus musculus) (UniProt Q9WUL6); test: In vivo inhibition of NIK in po dosed C57 mouse model of IMQ-induced psoriasis assessed as reduction in P52 expression in back skin administered starting from day 3 post IMQ-challenge and measured 2 days post-last dose of IMQ by Western blot analysis; assay type: functional, organism-based
Sequence of Mitogen-activated protein kinase kinase kinase 14 (Mus musculus) (Q9WUL6 whole entry): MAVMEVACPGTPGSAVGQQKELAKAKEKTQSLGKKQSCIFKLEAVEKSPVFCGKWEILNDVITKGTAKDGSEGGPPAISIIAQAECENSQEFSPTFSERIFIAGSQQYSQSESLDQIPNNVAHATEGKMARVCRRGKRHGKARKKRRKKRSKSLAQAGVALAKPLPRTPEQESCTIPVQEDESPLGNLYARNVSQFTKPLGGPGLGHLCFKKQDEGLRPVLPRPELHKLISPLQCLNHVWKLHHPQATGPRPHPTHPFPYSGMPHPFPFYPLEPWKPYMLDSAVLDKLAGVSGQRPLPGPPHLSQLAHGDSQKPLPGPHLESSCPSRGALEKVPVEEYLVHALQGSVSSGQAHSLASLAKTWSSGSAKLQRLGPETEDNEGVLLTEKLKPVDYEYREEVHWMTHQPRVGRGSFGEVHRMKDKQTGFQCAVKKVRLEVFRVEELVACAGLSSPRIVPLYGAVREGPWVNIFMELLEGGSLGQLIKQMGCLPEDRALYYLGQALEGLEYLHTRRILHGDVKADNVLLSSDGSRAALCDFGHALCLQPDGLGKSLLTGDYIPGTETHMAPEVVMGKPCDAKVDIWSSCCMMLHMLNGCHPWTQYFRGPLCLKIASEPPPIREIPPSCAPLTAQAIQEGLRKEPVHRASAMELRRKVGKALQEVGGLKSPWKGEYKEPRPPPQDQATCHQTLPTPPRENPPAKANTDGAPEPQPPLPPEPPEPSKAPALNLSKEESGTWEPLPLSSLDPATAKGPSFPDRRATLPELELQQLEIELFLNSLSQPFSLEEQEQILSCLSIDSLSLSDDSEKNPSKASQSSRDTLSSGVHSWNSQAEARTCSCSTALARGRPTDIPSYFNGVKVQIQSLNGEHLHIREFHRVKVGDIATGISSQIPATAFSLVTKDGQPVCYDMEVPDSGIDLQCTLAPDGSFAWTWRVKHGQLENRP
Outline: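 IMQ-induced psoriasis in C57 mice, 5% cream daily for 7 days, oral dosing 60 or 120 mg/kg from day 3. Back-skin protein extracts probed by western blot for p100 and p52; band optical density normalized to GAPDH.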

[6] = test system: Mus musculus; test: Suppression of IMQ-induced psoriasis in ig dosed C57 mouse assessed as reduction in serum IL-17A level administered once daily starting from day 3 post IMQ-challenge and measured 2 days post-last dose of IMQ by ELISA; assay type: functional, organism-based
Outline: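 IMQ-induced C57 mice (5% cream 7 days; 60 or 120 mg/kg i.g. daily from day 3). Blood collected at end of dosing, held 12 h at 4 °C, centrifuged; serum IL-17A by ELISA. Mean ± SEM.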

[7] = Cmax in Sprague-Dawley rat at 10 mg/kg, po administered via gavage measured at 0.833 hrs by LC-MS/MS analysis; assay type: ADME, organism-based; parameters: dose 10 mg/kg, route oral; settings: in vivo
[8] = test system: Mus musculus; test: Suppression of epidermal and dermal cell proliferation in C57 mouse model of IMQ-induced psoriasis assessed as reduction in Ki67 expression in back skin psoriatic lesions at 120 mg/kg, ig administered starting from day 3 post IMQ-challenge and measured 2 days post-last dose of IMQ by immunohistochemical analysis relative to control; assay type: functional; settings: C57, topical
Outline: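 C57 mice given 5% imiquimod cream on back skin q.d. for seven days. Gavage q.d. at 60 or 120 mg/kg from day 3, n = 6 per group. Back-skin frozen sections (6 µm) stained for Ki67 by IHC. % Ki67+ of total cells quantified and normalized to IMQ-only model group. Two-tailed t-test, mean ± SD.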

[9] = Oral bioavailability in Sprague-Dawley rat at 10 mg/kg administered via gavage by LC-MS/MS analysis; assay type: ADME, organism-based; settings: in vivo
[10] = test system: Mus musculus; test: Suppression of IMQ-induced psoriasis in ig dosed C57 mouse assessed as reduction in serum TNFalpha level administered once daily starting from day 3 post IMQ-challenge and measured 2 days post-last dose of IMQ by ELISA; assay type: functional, organism-based
Outline: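 Psoriasis-like dermatitis induced by 5% imiquimod cream on back skin of C57 mice, q.d. for seven days. Oral (i.g.) dosing q.d. at 60 or 120 mg/kg from day 3 to study end, n = 6 per group. At end, blood held at 4 °C for 12 h, then centrifuged. Serum TNFα measured by ELISA. Mean ± SEM.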

[11] = test system: J774; test: Antiinflammatory activity in mouse J774 cells assessed as reduction in LPS-induced NOS2 mRNA level by SYBR green dye-based quantitative PCR analysis; assay type: functional, cell-based
Outline: (§2)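 LPS-stimulated J774 macrophages; mRNA quantified by qPCR using 4 µL cDNA plus 16 µL master mix per reaction. Mean ± SD of three biological replicates; significance by two-tailed Student's t-test against the model group.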

[12] = Intrinsic clearance in human liver microsomes assessed per mg of protein incubated for 10 mins followed by potassium phosphate buffer addition and measured after 5 to 60 mins by LC-MS/MS analysis; assay type: ADME, Microsome; settings: read-out: CLH
Outline: (§3)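 Rat, dog, monkey or human liver microsomes pre-incubated with compound at 37 °C for 10 min; reaction started after pre-warming and stopped at 5, 15, 30, 60 min with chilled quench containing tolbutamide and labetalol. No-cofactor control in 100 mM potassium phosphate for 60 min. LC-MS/MS analysis; first-order fit: k = −slope, T1/2 = 0.693/k, CLint = k/microsomal protein concentration.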

[13] = test system: Mus musculus; test: Protection against IMQ-induced dermatitis in C57 mouse model of psoriasis assessed as reduction in invasive erythema at 60 to 120 mg/kg, ig administered once daily starting from day 3 post IMQ-challenge and measured 2 days post-last dose of IMQ; assay type: functional, organism-based
Outline: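 C57 mice given 5% imiquimod cream on the back once daily for 7 days; intragastric dosing 60 or 120 mg/kg once daily from day 3 to end, n = 6 per group. Dorsal skin phenotype assessed by imaging.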

[14] = Intrinsic hepatic clearance in human; assay type: ADME; outline: as §1
[15] = organism: Homo sapiens; test: Selectivity ratio of IC50 for human LRRK2 to IC50 for human NIK
[16] = Half life in Sprague-Dawley rat at 1 mg/kg, iv administered as single bolus dose by LC-MS/MS analysis; assay type: ADME, organism-based; settings: in vivo
[17] = target: Tyrosine-protein kinase JAK1 (Homo sapiens, UniProt P23458); test: Inhibition of human JAK1 using poly[Glu:Tyr] (4:1) as substrate in presence of [gamma33P]ATP by hotspot assay
Sequence of Tyrosine-protein kinase JAK1 (P23458 whole entry): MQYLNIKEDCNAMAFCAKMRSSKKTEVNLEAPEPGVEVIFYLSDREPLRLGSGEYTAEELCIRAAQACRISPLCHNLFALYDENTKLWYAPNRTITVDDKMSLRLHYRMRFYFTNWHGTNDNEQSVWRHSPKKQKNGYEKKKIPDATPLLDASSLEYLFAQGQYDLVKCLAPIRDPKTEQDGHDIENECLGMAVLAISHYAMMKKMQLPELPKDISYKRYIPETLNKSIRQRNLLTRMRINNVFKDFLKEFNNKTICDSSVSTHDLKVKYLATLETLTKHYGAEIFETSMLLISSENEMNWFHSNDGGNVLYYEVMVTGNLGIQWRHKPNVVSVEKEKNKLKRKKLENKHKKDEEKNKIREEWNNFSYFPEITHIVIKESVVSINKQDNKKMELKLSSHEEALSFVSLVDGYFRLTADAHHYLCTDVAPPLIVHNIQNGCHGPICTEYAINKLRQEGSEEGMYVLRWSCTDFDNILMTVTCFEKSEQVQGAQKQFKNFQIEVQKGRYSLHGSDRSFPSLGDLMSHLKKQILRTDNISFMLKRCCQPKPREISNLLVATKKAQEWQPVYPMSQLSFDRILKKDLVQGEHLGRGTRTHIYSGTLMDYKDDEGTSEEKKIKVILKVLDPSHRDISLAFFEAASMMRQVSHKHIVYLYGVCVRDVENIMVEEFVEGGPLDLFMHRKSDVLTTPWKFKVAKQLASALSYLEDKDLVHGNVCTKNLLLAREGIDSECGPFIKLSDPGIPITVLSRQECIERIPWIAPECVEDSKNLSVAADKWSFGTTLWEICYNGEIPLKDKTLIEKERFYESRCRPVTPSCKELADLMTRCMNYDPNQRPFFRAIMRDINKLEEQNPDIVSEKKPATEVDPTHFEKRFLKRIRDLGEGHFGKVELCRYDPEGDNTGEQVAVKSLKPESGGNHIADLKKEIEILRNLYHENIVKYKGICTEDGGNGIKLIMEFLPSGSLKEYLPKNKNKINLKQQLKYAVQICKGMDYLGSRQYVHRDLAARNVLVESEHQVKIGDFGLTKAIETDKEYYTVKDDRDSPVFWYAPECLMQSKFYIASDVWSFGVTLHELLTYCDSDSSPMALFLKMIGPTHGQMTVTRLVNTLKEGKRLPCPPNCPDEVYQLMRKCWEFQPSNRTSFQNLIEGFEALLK

[18] = test system: J774; test: Antiinflammatory activity in mouse J774 cells assessed as inhibition of LPS-induced NO production at 1 uM preincubated for 2 hrs followed by LPS stimulation and measured after 22 hrs by Griess reagent based assay relative to control; assay type: functional
Outline: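 J774 macrophages seeded at 2*10^4 cells/mL, 24 h at 37 °C 5% CO₂; compound in DMSO at 1 µM, 3 replicate wells, 2 h pre-incubation, then LPS at 1 ug/mL final for 22 h. Supernatant nitrite read with Griess reagent at 540 nm against a sodium nitrite standard curve. Inhibition % = (model − compound)/(model − control) NO ×100; mean ± SD, three independent experiments.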

[19] = Initial plasma concentration in Sprague-Dawley rat at 1 mg/kg, iv administered as single bolus dose by LC-MS/MS analysis; assay type: ADME, organism-based
[20] = Elimination half life in dog liver microsomes incubated for 10 mins followed by potassium phosphate buffer addition and measured after 5 to 60 mins by LC-MS/MS analysis; assay type: ADME, Canis lupus familiaris, Microsome; settings: read-out: beta t1/2; outline: as §3
[21] = test system: Mus musculus; test: Suppression of IMQ-induced epidermal acanthosis in ig dosed C57 mouse model of psoriasis assessed as reduction in epidermal thickness administered once daily starting from day 3 post IMQ-challenge and measured 2 days post-last dose of IMQ by hematoxylin-eosin staining based confocal laser scanning microscopy; assay type: functional, organism-based
Outline: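 IMQ-induced C57 mice (5% cream 7 days; 60 or 120 mg/kg i.g. daily from day 3, n = 6). Formalin-fixed, paraffin-embedded back skin cut at 3 µm and H&E stained. Epidermal thickness measured in six randomly chosen fields; blind evaluation by two pathologists.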

[22] = target: Mitogen-activated protein kinase kinase kinase 14 (Mus musculus) (UniProt Q9WUL6); test: Inhibition of NIK in mouse J774 cells assessed as reduction in LPS-induced TNFalpha mRNA level by SYBR green dye-based quantitative PCR analysis; assay type: cell-based; outline: as §2

Vd [1]: 2.73 L/kg
Ratio IC50 [2]: 4 to 20
CLH [3]: 62.4 mL/min/kg
Ratio IC50 [4]: 4 to 20
inhibition [5]: Dose-dependent effect
Cmax [7]: 772 ng/mL
bioavailability [9]: 64%
microsomal CLint [12]: 32.4 µL/min/mg
CLH [14]: 30.6 mL/min/kg
Ratio IC50 [15]: 4 to 20
half-life [16]: 56.6 min
IC50 [17]: 183 nM
C0 [19]: 377 ng/mL
half-life [20]: 32.4 min
inhibition [22]: Active
SMILES: CC(O)(C#Cc1ccc(N2CCOCC2)c(Nc2ncnc3[nH]ccc23)c1)c1nccs1 (racemic)
inhibition [6]: Dose-dependent effect
inhibition in vivo at 120 mg/kg [8]: 83%
inhibition [10]: Dose-dependent effect
Activity [11]: Active
Activity [13]: Active
inhibition at 1 µM [18]: 86.3%
inhibition [21]: Dose-dependent effect
